System: Fibroblast
Assay: Multiplex assay against human fibroblast
Assay type: toxicity, cell-based
How it was run: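 Imaging took place on a CQ1 microscope at 37°C and 5% CO2 once compound had been added to live cells stained at seeding with Hoechst33342, BioTracker Green Microtubule Cytoskeleton Dye, MitoTracker Red and Annexin V Alexa Fluor 680. CellPathfinder machine-learning gating classed cells as Hoechst high-intensity objects or normal cells, classed normal cells as having healthy, pyknosed or fragmented nuclei, and classed pyknosed cells as mitotic or apoptotic. Tubulin, mitochondrial-mass and membrane-permeability phenotypes are per cents of the healthy-nucleus cells.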

[1] = 12 h, 1 µM, compound concentration 1 uM, replicate 1
[2] = 12 h, 1 µM, compound concentration 1 uM, replicate 2
[3] = 12 h, 10 µM, compound concentration 10 uM, replicate 1
[4] = 12 h, 10 µM, compound concentration 10 uM, replicate 2
[5] = 24 h, 1 µM, compound concentration 1 uM, replicate 1
[6] = 24 h, 1 µM, compound concentration 1 uM, replicate 2
[7] = 24 h, 10 µM, compound concentration 10 uM, replicate 1
[8] = 24 h, 10 µM, compound concentration 10 uM, replicate 2
[9] = 48 h, 1 µM, compound concentration 1 uM, replicate 1
[10] = 48 h, 1 µM, compound concentration 1 uM, replicate 2
[11] = 48 h, 10 µM, compound concentration 10 uM, replicate 1
[12] = 48 h, 10 µM, compound concentration 10 uM, replicate 2

COc1c(Nc2ccc(S(C)(=O)=O)nc2C)ncnc1OC1CCN(C(=O)OC(C)C)CC1 [ADP-597]
Population Apoptotic (%) [1]: 57%
Population Fragmented Nuclei (%) [1]: 14%
Population Healthy Nuclei (%) [1]: 71%
Population Hoechst High Intensity Objects (%) [1]: 3%
Population Membrane Permeable-Phenotype (%) [1]: 0%
Population Mitochondria Different-Phenotype (%) [1]: 10%
Population Mitotic Cells (%) [1]: 42%
Population Normal (%) [1]: 96%
Population Pyknosed Nuclei (%) [1]: 14%
Population Tubulin-Different-Phenotype (%) [1]: 34%
Total Cell Count [1]: 133
Population Apoptotic (%) [2]: 42%
Population Fragmented Nuclei (%) [2]: 27%
Population Healthy Nuclei (%) [2]: 40%
Population Hoechst High Intensity Objects (%) [2]: 4%
Population Membrane Permeable-Phenotype (%) [2]: 2%
Population Mitochondria Different-Phenotype (%) [2]: 7%
Population Mitotic Cells (%) [2]: 57%
Population Normal (%) [2]: 95%
Population Pyknosed Nuclei (%) [2]: 33%
Population Tubulin-Different-Phenotype (%) [2]: 27%
Total Cell Count [2]: 105
Population Apoptotic (%) [3]: 44%
Population Fragmented Nuclei (%) [3]: 21%
Population Healthy Nuclei (%) [3]: 58%
Population Hoechst High Intensity Objects (%) [3]: 2%
Population Membrane Permeable-Phenotype (%) [3]: 0%
Population Mitochondria Different-Phenotype (%) [3]: 15%
Population Mitotic Cells (%) [3]: 56%
Population Normal (%) [3]: 97%
Population Pyknosed Nuclei (%) [3]: 20%
Population Tubulin-Different-Phenotype (%) [3]: 54%
Total Cell Count [3]: 127
Population Apoptotic (%) [4]: 39%
Population Fragmented Nuclei (%) [4]: 43%
Population Healthy Nuclei (%) [4]: 27%
Population Membrane Permeable-Phenotype (%) [4]: 11%
Population Mitochondria Different-Phenotype (%) [4]: 14%
Population Mitotic Cells (%) [4]: 60%
Population Normal (%) [4]: 98%
Population Pyknosed Nuclei (%) [4]: 28%
Population Tubulin-Different-Phenotype (%) [4]: 77%
Total Cell Count [4]: 100
Population Apoptotic (%) [5]: 47%
Population Fragmented Nuclei (%) [5]: 17%
Population Healthy Nuclei (%) [5]: 67%
Population Hoechst High Intensity Objects (%) [5]: 4%
Population Membrane Permeable-Phenotype (%) [5]: 0%
Population Mitochondria Different-Phenotype (%) [5]: 1%
Population Mitotic Cells (%) [5]: 52%
Population Normal (%) [5]: 95%
Population Pyknosed Nuclei (%) [5]: 15%
Population Tubulin-Different-Phenotype (%) [5]: 27%
Total Cell Count [5]: 146
Population Apoptotic (%) [6]: 37%
Population Fragmented Nuclei (%) [6]: 25%
Population Healthy Nuclei (%) [6]: 50%
Population Hoechst High Intensity Objects (%) [6]: 10%
Population Membrane Permeable-Phenotype (%) [6]: 10%
Population Mitochondria Different-Phenotype (%) [6]: 2%
Population Mitotic Cells (%) [6]: 62%
Population Normal (%) [6]: 89%
Population Pyknosed Nuclei (%) [6]: 24%
Population Tubulin-Different-Phenotype (%) [6]: 48%
Total Cell Count [6]: 109
Population Apoptotic (%) [7]: 52%
Population Fragmented Nuclei (%) [7]: 20%
Population Healthy Nuclei (%) [7]: 60%
Population Hoechst High Intensity Objects (%) [7]: 5%
Population Membrane Permeable-Phenotype (%) [7]: 0%
Population Mitochondria Different-Phenotype (%) [7]: 5%
Population Mitotic Cells (%) [7]: 47%
Population Normal (%) [7]: 94%
Population Pyknosed Nuclei (%) [7]: 18%
Population Tubulin-Different-Phenotype (%) [7]: 41%
Total Cell Count [7]: 131
Population Apoptotic (%) [8]: 27%
Population Fragmented Nuclei (%) [8]: 49%
Population Healthy Nuclei (%) [8]: 31%
Population Hoechst High Intensity Objects (%) [8]: 6%
Population Membrane Permeable-Phenotype (%) [8]: 10%
Population Mitochondria Different-Phenotype (%) [8]: 3%
Population Mitotic Cells (%) [8]: 72%
Population Normal (%) [8]: 93%
Population Pyknosed Nuclei (%) [8]: 19%
Population Tubulin-Different-Phenotype (%) [8]: 75%
Total Cell Count [8]: 99
Population Apoptotic (%) [9]: 64%
Population Fragmented Nuclei (%) [9]: 25%
Population Healthy Nuclei (%) [9]: 63%
Population Hoechst High Intensity Objects (%) [9]: 2%
Population Membrane Permeable-Phenotype (%) [9]: 0%
Population Mitochondria Different-Phenotype (%) [9]: 4%
Population Mitotic Cells (%) [9]: 35%
Population Normal (%) [9]: 97%
Population Pyknosed Nuclei (%) [9]: 11%
Population Tubulin-Different-Phenotype (%) [9]: 30%
Total Cell Count [9]: 152
Population Apoptotic (%) [10]: 42%
Population Fragmented Nuclei (%) [10]: 28%
Population Healthy Nuclei (%) [10]: 51%
Population Hoechst High Intensity Objects (%) [10]: 9%
Population Membrane Permeable-Phenotype (%) [10]: 2%
Population Mitochondria Different-Phenotype (%) [10]: 0%
Population Mitotic Cells (%) [10]: 57%
Population Normal (%) [10]: 90%
Population Pyknosed Nuclei (%) [10]: 20%
Population Tubulin-Different-Phenotype (%) [10]: 59%
Total Cell Count [10]: 102
Population Apoptotic (%) [11]: 73%
Population Fragmented Nuclei (%) [11]: 29%
Population Healthy Nuclei (%) [11]: 58%
Population Hoechst High Intensity Objects (%) [11]: 8%
Population Membrane Permeable-Phenotype (%) [11]: 0%
Population Mitochondria Different-Phenotype (%) [11]: 20%
Population Mitotic Cells (%) [11]: 26%
Population Normal (%) [11]: 91%
Population Pyknosed Nuclei (%) [11]: 12%
Population Tubulin-Different-Phenotype (%) [11]: 57%
Total Cell Count [11]: 131
Population Apoptotic (%) [12]: 75%
Population Fragmented Nuclei (%) [12]: 56%
Population Healthy Nuclei (%) [12]: 36%
Population Hoechst High Intensity Objects (%) [12]: 2%
Population Membrane Permeable-Phenotype (%) [12]: 2%
Population Mitochondria Different-Phenotype (%) [12]: 18%
Population Mitotic Cells (%) [12]: 25%
Population Normal (%) [12]: 97%
Population Pyknosed Nuclei (%) [12]: 7%
Population Tubulin-Different-Phenotype (%) [12]: 84%
Total Cell Count [12]: 108

COc1cc(Nc2ncc3c(n2)-c2ccc(Cl)cc2C(c2c(F)cccc2OC)=NC3)ccc1C(=O)O [ALISERTIB]
Population Apoptotic (%) [1]: 39%
Population Fragmented Nuclei (%) [1]: 11%
Population Healthy Nuclei (%) [1]: 66%
Population Hoechst High Intensity Objects (%) [1]: 1%
Population Membrane Permeable-Phenotype (%) [1]: 2%
Population Mitochondria Different-Phenotype (%) [1]: 4%
Population Mitotic Cells (%) [1]: 60%
Population Normal (%) [1]: 98%
Population Pyknosed Nuclei (%) [1]: 21%
Population Tubulin-Different-Phenotype (%) [1]: 23%
Population Apoptotic (%) [2]: 42%
Population Fragmented Nuclei (%) [2]: 18%
Population Healthy Nuclei (%) [2]: 47%
Population Hoechst High Intensity Objects (%) [2]: 8%
Population Membrane Permeable-Phenotype (%) [2]: 7%
Population Mitochondria Different-Phenotype (%) [2]: 7%
Population Mitotic Cells (%) [2]: 57%
Population Normal (%) [2]: 91%
Population Pyknosed Nuclei (%) [2]: 33%
Population Tubulin-Different-Phenotype (%) [2]: 41%
Population Apoptotic (%) [3]: 56%
Population Fragmented Nuclei (%) [3]: 28%
Population Healthy Nuclei (%) [3]: 47%
Population Hoechst High Intensity Objects (%) [3]: 13%
Population Membrane Permeable-Phenotype (%) [3]: 1%
Population Mitochondria Different-Phenotype (%) [3]: 22%
Population Mitotic Cells (%) [3]: 43%
Population Normal (%) [3]: 86%
Population Pyknosed Nuclei (%) [3]: 24%
Population Tubulin-Different-Phenotype (%) [3]: 69%
Total Cell Count [3]: 209
Population Apoptotic (%) [4]: 48%
Population Fragmented Nuclei (%) [4]: 35%
Population Healthy Nuclei (%) [4]: 30%
Population Hoechst High Intensity Objects (%) [4]: 8%
Population Membrane Permeable-Phenotype (%) [4]: 4%
Population Mitochondria Different-Phenotype (%) [4]: 16%
Population Mitotic Cells (%) [4]: 51%
Population Normal (%) [4]: 91%
Population Pyknosed Nuclei (%) [4]: 33%
Population Tubulin-Different-Phenotype (%) [4]: 64%
Total Cell Count [4]: 89
Population Apoptotic (%) [5]: 36%
Population Fragmented Nuclei (%) [5]: 12%
Population Healthy Nuclei (%) [5]: 69%
Population Hoechst High Intensity Objects (%) [5]: 2%
Population Membrane Permeable-Phenotype (%) [5]: 2%
Population Mitochondria Different-Phenotype (%) [5]: 6%
Population Mitotic Cells (%) [5]: 63%
Population Normal (%) [5]: 97%
Population Pyknosed Nuclei (%) [5]: 18%
Population Tubulin-Different-Phenotype (%) [5]: 28%
Total Cell Count [5]: 123
Population Apoptotic (%) [6]: 48%
Population Fragmented Nuclei (%) [6]: 26%
Population Healthy Nuclei (%) [6]: 47%
Population Hoechst High Intensity Objects (%) [6]: 4%
Population Membrane Permeable-Phenotype (%) [6]: 4%
Population Mitotic Cells (%) [6]: 51%
Population Normal (%) [6]: 95%
Population Pyknosed Nuclei (%) [6]: 26%
Population Tubulin-Different-Phenotype (%) [6]: 47%
Population Apoptotic (%) [7]: 64%
Population Fragmented Nuclei (%) [7]: 29%
Population Healthy Nuclei (%) [7]: 44%
Population Hoechst High Intensity Objects (%) [7]: 13%
Population Membrane Permeable-Phenotype (%) [7]: 1%
Population Mitochondria Different-Phenotype (%) [7]: 24%
Population Mitotic Cells (%) [7]: 35%
Population Normal (%) [7]: 86%
Population Pyknosed Nuclei (%) [7]: 25%
Population Tubulin-Different-Phenotype (%) [7]: 68%
Total Cell Count [7]: 191
Population Apoptotic (%) [8]: 56%
Population Fragmented Nuclei (%) [8]: 45%
Population Healthy Nuclei (%) [8]: 36%
Population Hoechst High Intensity Objects (%) [8]: 5%
Population Membrane Permeable-Phenotype (%) [8]: 0%
Population Mitochondria Different-Phenotype (%) [8]: 9%
Population Mitotic Cells (%) [8]: 43%
Population Normal (%) [8]: 94%
Population Pyknosed Nuclei (%) [8]: 18%
Population Tubulin-Different-Phenotype (%) [8]: 71%
Total Cell Count [8]: 93
Population Apoptotic (%) [9]: 57%
Population Fragmented Nuclei (%) [9]: 15%
Population Healthy Nuclei (%) [9]: 65%
Population Hoechst High Intensity Objects (%) [9]: 5%
Population Membrane Permeable-Phenotype (%) [9]: 4%
Population Mitochondria Different-Phenotype (%) [9]: 5%
Population Mitotic Cells (%) [9]: 42%
Population Normal (%) [9]: 94%
Population Pyknosed Nuclei (%) [9]: 19%
Population Tubulin-Different-Phenotype (%) [9]: 32%
Total Cell Count [9]: 115
Population Apoptotic (%) [10]: 38%
Population Fragmented Nuclei (%) [10]: 33%
Population Healthy Nuclei (%) [10]: 42%
Population Membrane Permeable-Phenotype (%) [10]: 7%
Population Mitotic Cells (%) [10]: 61%
Population Pyknosed Nuclei (%) [10]: 24%
Population Tubulin-Different-Phenotype (%) [10]: 54%
Population Apoptotic (%) [11]: 84%
Population Fragmented Nuclei (%) [11]: 38%
Population Healthy Nuclei (%) [11]: 35%
Population Hoechst High Intensity Objects (%) [11]: 23%
Population Membrane Permeable-Phenotype (%) [11]: 5%
Population Mitochondria Different-Phenotype (%) [11]: 37%
Population Mitotic Cells (%) [11]: 15%
Population Normal (%) [11]: 76%
Population Pyknosed Nuclei (%) [11]: 26%
Population Tubulin-Different-Phenotype (%) [11]: 80%
Total Cell Count [11]: 188
Population Apoptotic (%) [12]: 66%
Population Fragmented Nuclei (%) [12]: 37%
Population Healthy Nuclei (%) [12]: 51%
Population Hoechst High Intensity Objects (%) [12]: 8%
Population Membrane Permeable-Phenotype (%) [12]: 2%
Population Mitochondria Different-Phenotype (%) [12]: 15%
Population Mitotic Cells (%) [12]: 33%
Population Normal (%) [12]: 91%
Population Pyknosed Nuclei (%) [12]: 11%
Population Tubulin-Different-Phenotype (%) [12]: 65%
Total Cell Count [12]: 85

Source: ChEMBL document CHEMBL5058577, “EUbOPEN Chemogenomics Library 2 (Multiplex)” (2022)
